Laboratory results taken from ChEMBL document CHEMBL1649322, “Oral treatment options for ambulatory patients with urinary tract infections caused by extended-spectrum-beta-lactamase-producing Escherichia coli” (2010).
Converted amounts (≈) assume the structure as drawn.

How the values were obtained:
Escherichia coli [1] = test: Antimicrobial activity against xtended-spectrum-beta-lactamase-producing Escherichia coli obtained from urinary tract infection patient by Etest; assay type: functional; settings: Urine
Summary of the method: (§1)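 ESBL-producing E. coli isolates from urinary tract infections; ESBL expression confirmed by double-disk synergy test per 2007 CLSI guidelines. Verified isolates (n = 100) tested by Etest, alongside agar diffusion, for pivmecillinam, fosfomycin and ertapenem. Read-outs were MIC and susceptibility category (susceptible, reduced/intermediate, resistant), given as percent of isolates; mean MIC calculated for susceptible isolates.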

Escherichia coli [2] = test: Antimicrobial activity against xtended-spectrum-beta-lactamase-producing Escherichia coli obtained from urinary tract infection patient assessed as percent susceptible isolates by Etest; assay type: functional, Urine; summary of the method: as §1

**Q.** Which results are given for `C[C@@H](O)[C@H]1C(=O)N2C(C(=O)O)=C(S[C@@H]3CN[C@H](C(=O)Nc4cccc(C(=O)O)c4)C3)[C@H](C)[C@H]12` [ERTAPENEM]?
**A.** MIC (Escherichia coli [1]): 0.07 mg/L (≈ 0.147 µM); Activity (Escherichia coli [2]): 100%

**Q.** GENTAMICIN was tested. Which Activity (Escherichia coli [2]; Urine) did it give?
**A.** Its Activity is 78%.

**Q.** `O=C1CN(/N=C/c2ccc([N+](=O)[O-])o2)C(=O)N1` [NITROFURANTOIN] was tested. Which MIC (Escherichia coli [1]) did it give?
**A.** Its MIC is 17 mg/L (≈ 71.5 µM).

**Q.** What about the Activity (Escherichia coli [2]) of the same compound?
**A.** The Activity was 94%.

**Q.** For `CC(C)(C)C(=O)OCOC(=O)[C@@H]1N2C(=O)[C@@H](/N=C/N3CCCCCC3)[C@H]2SC1(C)C` [AMDINOCILLIN PIVOXIL], which MIC (Escherichia coli [1]) is on record?
**A.** The MIC was 1.17 mg/L (≈ 2.66 µM).

**Q.** What about the Activity (Escherichia coli [2]) of the same compound?
**A.** The Activity was 85%.

**Q.** Which results are given for `C[C@@H]1O[C@@H]1P(=O)(O)O` [FOSFOMYCIN]?
**A.** MIC (Escherichia coli [1]): 1.38 mg/L (≈ 10 µM); Activity (Escherichia coli [2]): 97%

**Q.** With `O=C(O)c1cn(C2CC2)c2cc(N3CCNCC3)c(F)cc2c1=O` [CIPROFLOXACIN] as the compound, how does the Activity (Escherichia coli [2]) read?
**A.** The Activity was 22%.
